Reference: ChEMBL document CHEMBL5096186, “Design, Synthesis, and Biological Evaluation of Novel Pyrimido[4,5-b]indole Derivatives Against Gram-Negative Multidrug-Resistant Pathogens” (J Med Chem, 2021)
≈ marks a conversion by molar mass, not a printed value.

Tests used:
[1] = test system: Pseudomonas aeruginosa; assay: Antibacterial activity against wild type Pseudomonas aeruginosa ATCC 27853 assessed as reduction in bacterial growth incubated for 18 to 20 hrs by CLSI based microdilution method; assay type: functional; conditions: time 18-20 hrs
Procedure, shortened: (§1)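 CLSI broth microdilution. Compounds in DMSO (levofloxacin and meropenem in water), serial twofold dilutions in broth, 64 to 0.008 μg/mL. […] Results reported as MIC ranges across strains.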

[2] = test system: Klebsiella pneumoniae; assay: Antibacterial activity agains wild type Klebsiella pneumoniae ATCC BAA-2470 assessed as reduction in bacterial growth incubated for 18 to 20 hrs by CLSI based microdilution method; assay type: functional; conditions: time 18-20 hrs
Procedure, shortened: (§2)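 Broth microdilution per CLSI. Compounds dissolved in DMSO (levofloxacin and meropenem in water) as 64 μg/mL stock, then serial twofold dilutions in broth giving 64 to 0.008 μg/mL. […] Clinical isolates tested as several strains per group; racemic GP-1 served as positive control; values given as MIC ranges.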

[3] = test system: Escherichia coli; assay: Antibacterial activity against multidrug resistant wild type Escherichia coli NCTC 13353 assessed as reduction in bacterial growth incubated for 18 to 20 hrs by CLSI based microdilution method; assay type: functional; conditions: time 18-20 hrs; procedure, shortened: as §2
[4] = target: Voltage-gated inwardly rectifying potassium channel KCNH2 (Homo sapiens, UniProt Q12809); assay: Inhibition of hERG potassium channel assessed as […] at -80 mV holding potential incubated for 120 seconds by whole cell-automated voltage clamp analysis assay; assay type: toxicity
Procedure, shortened: (§3)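 Automated whole-cell patch clamp, holding potential −80 mV. Voltage protocol applied every 20 s. Baseline set with external solution containing 0.1% DMSO and stabilised 3 min. Compound applied until steady state, at least 3 min, then washout. Maximum tested concentration 40 μM, or 3 μM for cisapride as positive control.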

[5] = test system: Staphylococcus aureus; assay: Antibacterial activity against methicillin-sensitive Staphylococcus aureus strains 15 1 to 4 assessed as reduction in bacterial growth incubated for 18 to 20 hrs by CLSI based microdilution method; assay type: functional; conditions: time 18-20 hrs; procedure, shortened: as §2
[6] = Cytotoxicity against human HEK293 cells assessed as cell viability measured for 48 hrs by CCK-8 assay; assay type: toxicity, cell-based
Procedure, shortened: (§4)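 Cells seeded at 1 × 10⁴ per well and grown for 48 h. Then exposed to test articles at 1–200 μM for another 48 h (n = 6). Viability by CCK-8 added for 2 h, absorbance read at 450 nm. CC50 calculated and reported as the mean.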

[7] = test system: Escherichia coli; assay: Antibacterial activity against Escherichia coli ATCC 35218 strains 15 1 to 3 assessed as reduction in bacterial growth incubated for 18 to 20 hrs by CLSI based microdilution method; assay type: functional; conditions: time 18-20 hrs; procedure, shortened: as §1
[8] = test system: Escherichia coli; assay: Antibacterial activity against ESBL-producing multidrug resistant Escherichia coli assessed as reduction in bacterial growth incubated for 18 to 20 hrs by CLSI based microdilution method; assay type: functional; conditions: time 18-20 hrs; procedure, shortened: as §2
[9] = target: hERG (KCNH2) potassium channel (Homo sapiens, UniProt Q12809); assay: Inhibition of hERG potassium channel assessed as maximum inhibition rate at 40 uM at -80 mV holding potential incubated for 120 seconds by whole cell-automated voltage clamp analysis assay relative to control; assay type: toxicity; conditions: time 120 sec; procedure, shortened: as §3
[10] = test system: Klebsiella pneumoniae; assay: Antibacterial activity agains wild type Klebsiella pneumoniae ATCC BAA-1705 assessed as reduction in bacterial growth incubated for 18 to 20 hrs by CLSI based microdilution method; assay type: functional; conditions: time 18-20 hrs; procedure, shortened: as §1
[11] = test system: Escherichia coli; assay: Antibacterial activity against multidrug resistant wild type Escherichia coli ATCC BAA-2340 assessed as reduction in bacterial growth incubated for 18 to 20 hrs by CLSI based microdilution method; assay type: functional; conditions: time 18-20 hrs; procedure, shortened: as §2
[12] = test system: Acinetobacter baumannii; assay: Antibacterial activity agains OXA23-producing multidrug resistant Acinetobacter baumannii assessed as reduction in bacterial growth incubated for 18 to 20 hrs by CLSI based microdilution method; assay type: functional; conditions: time 18-20 hrs; procedure, shortened: as §2
[13] = test system: Staphylococcus epidermidis; assay: Antibacterial activity against methicillin-sensitive Staphylococcus epidermidis strains 15 1 to 4 assessed as reduction in bacterial growth incubated for 18 to 20 hrs by CLSI based microdilution method; assay type: functional; conditions: time 18-20 hrs; procedure, shortened: as §2
[14] = test system: Pseudomonas aeruginosa; assay: Antibacterial activity against IMP4-producing multidrug resistant Pseudomonas aeruginosa assessed as reduction in bacterial growth incubated for 18 to 20 hrs by CLSI based microdilution method; assay type: functional; conditions: time 18-20 hrs; procedure, shortened: as §2
[15] = test system: Escherichia coli; assay: Antibacterial activity against ESBL-producing Escherichia coli ATCC 35218 strains 15 1 to 3 assessed as reduction in bacterial growth incubated for 18 to 20 hrs by CLSI based microdilution method; assay type: functional; conditions: time 18-20 hrs; procedure, shortened: as §1
[16] = Cytotoxicity against human L02 cells assessed as cell viability measured for 48 hrs by CCK-8 assay; assay type: toxicity, cell-based; procedure, shortened: as §4
[17] = test system: Pseudomonas aeruginosa; assay: Antibacterial activity against multidrug resistant Pseudomonas aeruginosa strains 15 1 to 3 assessed as reduction in bacterial growth incubated for 18 to 20 hrs by CLSI based microdilution method; assay type: functional; conditions: time 18-20 hrs; procedure, shortened: as §2
[18] = test system: Klebsiella pneumoniae; assay: Antibacterial activity against KPC2-producing multidrug resistant Klebsiella pneumoniae assessed as reduction in bacterial growth incubated for 18 to 20 hrs by CLSI based microdilution method; assay type: functional; conditions: time 18-20 hrs; procedure, shortened: as §2
[19] = test system: Acinetobacter baumannii; assay: Antibacterial activity against wild type Acinetobacter baumannii NCTC 13304 assessed as reduction in bacterial growth incubated for 18 to 20 hrs by CLSI based microdilution method; assay type: functional; conditions: time 18-20 hrs; procedure, shortened: as §2
[20] = Metabolic stability in human liver microsome assessed as elimination half life at 0.1 uM in presence of NADPH incubated upto 60 mins by LC-MS/MS analysis; assay type: ADME; conditions: liver microsomes, read-out: beta t1/2
Procedure, shortened: (§5)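 Compound at 0.1 μM final, in 0.01% DMSO with 0.005% BSA. Incubated with rat or human liver microsomes at 0.33 mg/mL in 0.1 M Tris-HCl, pH 7.4, with 5 mM MgCl₂ and 1 mM NADPH, at 37 °C. Samples at 0, 7, 17, 30 and 60 min quenched with cold methanol and analysed by LC-MS/MS. Half-life, Cl_int and MF% derived as previously described.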

[21] = Volume of distribution at the steady state in Sprague-Dawley rat at 4 mg/kg, iv measured upto 24 hrs by LC-MS/MS analysis; assay type: ADME, organism-based; conditions: in vivo, read-out: Vdss
Procedure, shortened: (§6)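 Male Sprague-Dawley rats, n = 3 per group, single intravenous dose. For 4 mg/kg: 180–280 g rats, vehicle 5% DMSO + 5% EtOH + 40% PEG300 + 50% saline, blood from the retrobulbar vein at 0.05–24 h. For 5 and 20 mg/kg: 180–300 g rats, vehicle 5% DMSO + 5% solutol + 90% saline, sampled at 0.083–24 h. Plasma quantified by LC/MS/MS. Parameters from mean plasma concentration by noncompartmental analysis; values are mean ± standard deviation.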

[22] = Metabolic stability in human liver microsome assessed as intrinsic clearance at 0.1 uM in presence of NADPH incubated upto 60 mins by LC-MS/MS analysis; assay type: ADME; conditions: microsomes, 1 h; procedure, shortened: as §5
[23] = Elimination half life in Sprague-Dawley rat at 4 mg/kg, iv measured upto 24 hrs by LC-MS/MS analysis; assay type: ADME, organism-based; conditions: in vivo, read-out: beta t1/2 (converted); procedure, shortened: as §6
[24] = AUC (0 to infinity) in Sprague-Dawley rat at 4 mg/kg, iv measured upto 24 hrs by LC-MS/MS analysis; assay type: ADME, organism-based; design: time < 24 hrs, dose 4 mg/kg, route iv; conditions: in vivo; procedure, shortened: as §6
[25] = Metabolic stability in rat liver microsome assessed as intrinsic clearance at 0.1 uM in presence of NADPH incubated upto 60 mins by LC-MS/MS analysis; assay type: ADME; conditions: microsomes, 1 h; procedure, shortened: as §5
[26] = Metabolic stability in rat liver microsome assessed as metabolic bioavailability at 0.1 uM in presence of NADPH incubated upto 60 mins by LC-MS/MS analysis; assay type: ADME; conditions: liver microsomes; procedure, shortened: as §5
[27] = Metabolic stability in human liver microsome assessed as metabolic bioavailability at 0.1 uM in presence of NADPH incubated upto 60 mins by LC-MS/MS analysis; assay type: ADME; conditions: liver microsomes; procedure, shortened: as §5
[28] = Clearance in Sprague-Dawley rat at 4 mg/kg, iv measured upto 24 hrs by LC-MS/MS analysis; assay type: ADME, organism-based; conditions: in vivo; procedure, shortened: as §6
[29] = Metabolic stability in rat liver microsome assessed as elimination half life at 0.1 uM in presence of NADPH incubated upto 60 mins by LC-MS/MS analysis; assay type: ADME; conditions: liver microsomes, read-out: beta t1/2; procedure, shortened: as §5
[30] = MRT in Sprague-Dawley rat at 4 mg/kg, iv measured upto 24 hrs by LC-MS/MS analysis; assay type: ADME, organism-based; conditions: in vivo; procedure, shortened: as §6

Chain of hERG (KCNH2) potassium channel (Q12809 whole entry): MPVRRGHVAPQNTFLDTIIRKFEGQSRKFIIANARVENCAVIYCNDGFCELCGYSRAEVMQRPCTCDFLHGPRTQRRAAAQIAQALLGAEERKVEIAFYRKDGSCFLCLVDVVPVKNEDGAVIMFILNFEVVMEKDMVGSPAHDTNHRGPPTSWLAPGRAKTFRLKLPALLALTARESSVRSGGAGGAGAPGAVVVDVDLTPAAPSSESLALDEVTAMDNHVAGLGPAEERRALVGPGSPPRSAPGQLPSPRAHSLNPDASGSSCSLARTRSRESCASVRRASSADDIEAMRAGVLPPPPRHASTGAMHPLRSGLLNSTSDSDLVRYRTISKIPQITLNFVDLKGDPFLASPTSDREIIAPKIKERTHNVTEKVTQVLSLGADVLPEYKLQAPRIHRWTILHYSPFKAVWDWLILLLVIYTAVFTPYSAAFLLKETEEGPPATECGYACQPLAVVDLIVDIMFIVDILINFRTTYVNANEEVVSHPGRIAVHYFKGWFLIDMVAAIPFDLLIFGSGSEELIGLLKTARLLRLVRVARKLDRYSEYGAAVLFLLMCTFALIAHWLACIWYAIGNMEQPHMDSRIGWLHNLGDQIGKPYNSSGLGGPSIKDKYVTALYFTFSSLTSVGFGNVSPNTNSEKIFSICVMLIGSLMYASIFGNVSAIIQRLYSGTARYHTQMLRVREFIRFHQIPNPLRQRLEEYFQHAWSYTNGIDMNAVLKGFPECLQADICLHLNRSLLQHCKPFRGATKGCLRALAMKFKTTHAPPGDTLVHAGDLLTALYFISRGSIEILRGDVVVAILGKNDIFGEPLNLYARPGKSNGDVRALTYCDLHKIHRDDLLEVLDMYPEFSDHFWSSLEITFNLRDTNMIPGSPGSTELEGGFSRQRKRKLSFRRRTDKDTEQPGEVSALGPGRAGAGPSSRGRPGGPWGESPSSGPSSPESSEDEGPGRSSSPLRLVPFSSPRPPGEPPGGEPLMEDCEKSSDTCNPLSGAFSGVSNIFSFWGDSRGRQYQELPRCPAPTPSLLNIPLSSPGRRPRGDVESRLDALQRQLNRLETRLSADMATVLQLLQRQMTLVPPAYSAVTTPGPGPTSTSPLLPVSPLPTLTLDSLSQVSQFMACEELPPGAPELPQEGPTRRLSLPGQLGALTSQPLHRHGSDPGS
Chain of Voltage-gated inwardly rectifying potassium channel KCNH2 (Q12809 whole entry): as above

Compound	MIC [1] [µg/mL]	MIC [2] [µg/mL]	MIC [3] [µg/mL]	IC50 [4] [µM]	MIC [5] [µg/mL]	MIC [7] [µg/mL]	MIC [8] [µg/mL]	inhibition at 2 min, 40 µM [9] [%]	MIC [10] [µg/mL]	MIC [11] [µg/mL]	MIC [12] [µg/mL]	MIC [13] [µg/mL]	MIC [14] [µg/mL]	MIC [15] [µg/mL]	MIC [17] [µg/mL]	MIC [18] [µg/mL]	MIC [19] [µg/mL]	other results
C=CCC(CN)=C1CN(c2nc(Oc3cnc(C)nc3)nc3[nH]c4c(NC)cc(F)cc4c23)C1	4 (≈ 8.69 µM)	2 (≈ 4.34 µM)	0.25 (≈ 0.543 µM)	> 40	< 0.008	0.06 (≈ 0.13 µM)	0.5 (≈ 1.09 µM)	49.1	4 (≈ 8.69 µM)	0.5 (≈ 1.09 µM)	0.25 (≈ 0.543 µM)	< 0.008	8 (≈ 17.4 µM)	0.125 (≈ 0.271 µM)	1 (≈ 2.17 µM)	2 (≈ 4.34 µM)	0.25 (≈ 0.543 µM)	CC50 at 48 h [6]: 29 µM; CC50 at 48 h [16]: 6.99 µM
CNc1cc(F)cc2c1[nH]c1nc(Oc3cnc(C)nc3)nc(N3CC(=CC(C)N)C3)c12 (configuration not stated)	4 (≈ 9.21 µM)	4 (≈ 9.21 µM)	0.5 (≈ 1.15 µM)	> 40	< 0.008	0.06 (≈ 0.138 µM)	1 (≈ 2.3 µM)	32.3	8 (≈ 18.4 µM)	1 (≈ 2.3 µM)	0.5 (≈ 1.15 µM)	< 0.008	8 (≈ 18.4 µM)	0.125 (≈ 0.288 µM)	0.5 (≈ 1.15 µM)	4 (≈ 9.21 µM)	0.5 (≈ 1.15 µM)	half-life at 0.1 µM [20]: 1.78 h; Vd [21]: 33.4 L/kg; CLH [22]: 19.6 mL/min/g; half-life [23]: 9 h; AUC(0-inf) [24]: 836 ng·h/mL; CLH [25]: 180.9 mL/min/g; Fh at 1 h, 0.1 µM [26]: 19.7%; Fh at 1 h, 0.1 µM [27]: 50%; clearance [28]: 81.5 mL/min/kg; half-life at 0.1 µM [29]: 0.2 h; MRT [30]: 6.8 h
